The target of this experiment is RXFP2 (Homo sapiens, UniProt Q8WXD0). The format is cell-based. The settings on record: for agonist/antagonist character at RXFP2 (in words): cAMP reporter gene assay. In outline:
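HEK-293T cells were co-transfected in 96-well format with RXFP2 and a pCRE–β-galactosidase reporter plasmid. They were exposed to increasing concentrations of test peptide for 6 h, then the medium was aspirated and the cells frozen at −80°C overnight before β-galactosidase was measured. Signals were normalised to the maximal native INSL3 response. Triplicates were run in three experiments, with pEC50 from a variable-slope sigmoidal fit.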

Each structure is given as a SMILES string.

Chain of RXFP2 (Q8WXD0 whole entry): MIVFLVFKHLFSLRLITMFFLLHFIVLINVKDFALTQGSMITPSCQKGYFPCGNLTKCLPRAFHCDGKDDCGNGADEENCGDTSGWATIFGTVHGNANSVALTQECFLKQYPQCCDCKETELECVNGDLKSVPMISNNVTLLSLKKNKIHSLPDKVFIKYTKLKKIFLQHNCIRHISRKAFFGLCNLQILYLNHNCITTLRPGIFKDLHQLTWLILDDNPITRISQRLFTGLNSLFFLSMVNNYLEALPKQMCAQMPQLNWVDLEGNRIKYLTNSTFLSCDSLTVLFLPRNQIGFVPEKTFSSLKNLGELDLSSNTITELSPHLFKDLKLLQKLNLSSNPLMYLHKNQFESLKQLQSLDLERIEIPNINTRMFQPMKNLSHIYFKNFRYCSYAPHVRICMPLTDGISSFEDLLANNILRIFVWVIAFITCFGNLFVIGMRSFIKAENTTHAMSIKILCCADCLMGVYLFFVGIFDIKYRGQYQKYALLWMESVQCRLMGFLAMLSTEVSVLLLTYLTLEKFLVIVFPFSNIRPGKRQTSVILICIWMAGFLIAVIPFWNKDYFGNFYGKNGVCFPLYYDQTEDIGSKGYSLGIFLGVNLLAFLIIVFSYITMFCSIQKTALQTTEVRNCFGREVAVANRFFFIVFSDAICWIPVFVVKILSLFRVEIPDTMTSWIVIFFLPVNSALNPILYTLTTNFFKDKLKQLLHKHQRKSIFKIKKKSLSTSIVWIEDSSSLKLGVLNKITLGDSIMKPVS

In the case of `CSCC[C@H](NC(=O)[C@H](CCC(=O)O)NC(=O)[C@@H]1CCCN1C(=O)[C@@H](NC(=O)[C@@H]1CCCN1)[C@@H](C)O)C(=O)N[C@@H](CCCNC(=N)N)C(=O)N[C@@H](CCC(=O)O)C(=O)N[C@@H](CCCCN)C(=O)N[C@@H](CC(C)C)C(=O)N[C@H]1CSSC[C@@H]2NC(=O)[C@@H](NC(=O)[C@H](CCCCN)NC(=O)[C@H](CC(N)=O)NC(=O)[C@H](C)NC(=O)[C@H](CC(C)C)NC(=O)[C@H](C)NC(=O)[C@H](CO)NC(=O)[C@H](Cc3ccc(O)cc3)NC(=O)[C@H](CC(C)C)NC(=O)[C@@H]3CCC(=O)N3)CSSC[C@H](NC(=O)CNC(=O)[C@H](C(C)C)NC(=O)[C@H](Cc3c[nH]cn3)NC2=O)C(=O)N[C@@H]([C@@H](C)O)C(=O)N[C@@H](CCCCN)C(=O)N[C@@H](CCCNC(=N)N)C(=O)N[C@@H](CO)C(=O)N[C@@H](CC(C)C)C(=O)N[C@@H](C)C(=O)N[C@@H](CCCNC(=N)N)C(=O)N[C@@H](Cc2ccccc2)C(=O)N[C@H](C(=O)O)CSSC[C@@H](C(=O)NCC(=O)NCC(=O)N2CCC[C@H]2C(=O)N[C@@H](CCCNC(=N)N)C(=O)N[C@@H](Cc2c[nH]c3ccccc23)C(=O)N[C@@H](CO)C(=O)N[C@H](C(=O)N[C@@H](CCC(=O)O)C(=O)N[C@@H](C)C(=O)O)[C@@H](C)O)NC(=O)[C@H](C(C)C)NC(=O)[C@H](CCCNC(=N)N)NC(=O)[C@H](C(C)C)NC(=O)[C@H](CC(C)C)NC(=O)[C@H](C)NC(=O)[C@H](CCCNC(=N)N)NC(=O)[C@H](C(C)C)NC(=O)[C@H](Cc2ccccc2)NC(=O)[C@H](Cc2c[nH]cn2)NC(=O)[C@H](Cc2c[nH]cn2)NC(=O)CNC1=O` [H2-A/INSL3-B], the “agonist/antagonist character at RXFP2 (in words)” value was “partial agonist”.

With `CSCC[C@H](NC(=O)[C@H](CCC(=O)O)NC(=O)[C@@H]1CCCN1C(=O)[C@@H](NC(=O)[C@@H]1CCCN1)[C@@H](C)O)C(=O)N[C@@H](CCCNC(=N)N)C(=O)N[C@@H](CCC(=O)O)C(=O)N[C@@H](CCCCN)C(=O)N[C@@H](CC(C)C)C(=O)N[C@H]1CSSC[C@@H]2NC(=O)[C@@H](NC(=O)[C@H](CC(C)C)NC(=O)[C@@H](NC(=O)[C@H](CCC(N)=O)NC(=O)[C@H](CC(C)C)NC(=O)[C@H](CC(=O)O)NC(=O)[C@@H]3CCC(=O)N3)[C@@H](C)O)CSSC[C@H](NC(=O)CNC(=O)[C@H](CC(=O)O)NC(=O)[C@H]([C@@H](C)O)NC2=O)C(=O)N[C@@H](CO)C(=O)N[C@@H](CCSC)C(=O)N[C@@H]([C@@H](C)O)C(=O)N[C@@H](CC(=O)O)C(=O)N[C@@H](CC(C)C)C(=O)N[C@@H](CO)C(=O)N[C@@H](C)C(=O)N[C@@H](CC(C)C)C(=O)N[C@H](C(=O)O)CSSC[C@@H](C(=O)NCC(=O)NCC(=O)N2CCC[C@H]2C(=O)N[C@@H](CCCNC(=N)N)C(=O)N[C@@H](Cc2c[nH]c3ccccc23)C(=O)N[C@@H](CO)C(=O)N[C@H](C(=O)N[C@@H](CCC(=O)O)C(=O)N[C@@H](C)C(=O)O)[C@@H](C)O)NC(=O)[C@H](C(C)C)NC(=O)[C@H](CCCNC(=N)N)NC(=O)[C@H](C(C)C)NC(=O)[C@H](CC(C)C)NC(=O)[C@H](C)NC(=O)[C@H](CCCNC(=N)N)NC(=O)[C@H](C(C)C)NC(=O)[C@H](Cc2ccccc2)NC(=O)[C@H](Cc2c[nH]cn2)NC(=O)[C@H](Cc2c[nH]cn2)NC(=O)CNC1=O` [INSL5-A/INSL3-B], the “agonist/antagonist character at RXFP2 (in words)” value is recorded as “high affinity antagonists”. In addition, the “ability to stimulate cAMP activity in RXFP2 expressing cells” value (in concentrations up to 1 μM) is “unable to stimulate cAMP”.

These data come from article PMC3356098 (Frontiers in Endocrinology, 2012).
